Assay results from paper PMC10085907 (Clinical Pharmacokinetics, 2023).

How the values were obtained:
[1] = cited from earlier work
[2] = assay type: in vivo, human; conditions: atovaquone/proguanil 250/100 mg alone; N = 16; mean ± SD
Procedure, shortened: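 Healthy CYP2C19 *1/*1 subjects (PCR-genotyped) in a crossover design; acid reducer given orally once daily for 6 days at the approved maximum dose, then co-dosed with oral atovaquone/proguanil. Plasma sampled to 48 h, urine in 0–8, 8–24 and 24–48 h intervals, both assayed by HPLC-MS/MS. Non-compartmental analysis: t½ = ln2/λz, CL/F = dose/AUCinf, fe = 48-h urinary proguanil/dose.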

[3] = proguanil alone, previous study; cited from earlier work
[4] = system: CYP3A4; conditions: read-out: CYP3A4 inhibition IC50; in vitro; cited from earlier work
[5] = cited from earlier work; remark: listed apart in the source
[6] = molecular target: T1, CYP2C19 (Homo sapiens, UniProt P33261); conditions: read-out: CYP2C19 half-maximum inhibitory concentration (IC50); in vitro; cited from earlier work
[7] = at the therapeutic dose; cited from earlier work
[8] = molecular target: T1, CYP2C19; assay type: in vivo; conditions: healthy CYP2C19 extensive metabolizers; 7 days of dosing

T1 sequence (P33261 whole entry): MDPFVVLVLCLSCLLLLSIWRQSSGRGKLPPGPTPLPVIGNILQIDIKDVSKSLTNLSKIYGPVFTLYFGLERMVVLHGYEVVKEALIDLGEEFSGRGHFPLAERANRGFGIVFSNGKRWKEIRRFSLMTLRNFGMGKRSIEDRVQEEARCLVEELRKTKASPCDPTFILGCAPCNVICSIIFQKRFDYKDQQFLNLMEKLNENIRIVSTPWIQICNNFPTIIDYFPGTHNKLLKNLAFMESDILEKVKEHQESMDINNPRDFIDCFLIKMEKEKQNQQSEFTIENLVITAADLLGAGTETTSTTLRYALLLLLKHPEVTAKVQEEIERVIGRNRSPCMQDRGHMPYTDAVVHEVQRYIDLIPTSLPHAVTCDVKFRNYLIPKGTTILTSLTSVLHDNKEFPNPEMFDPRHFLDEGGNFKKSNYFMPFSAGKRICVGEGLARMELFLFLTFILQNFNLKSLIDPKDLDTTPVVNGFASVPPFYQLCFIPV

In the case of `Cc1c(OCC(F)(F)F)ccnc1C[S+]([O-])c1nc2ccccc2[nH]1` (stereo not drawn) [lansoprazole], the “Biopharmaceutical Classification System (BCS) class” value [1] is listed as “class II”.

For `CC1(C)N=C(N)N=C(N)N1c1ccc(Cl)cc1` [Cycloguanil, cycloguanil], the “Metabolic ratio (AUCinf of cycloguanil to AUCinf of proguanil)” value [2] is given as 0.35 and the “Metabolic ratio (cycloguanil-to-proguanil ratio)” value [3] is given as 0.84.

In the case of `O=C1C(O)=C([C@H]2CC[C@H](c3ccc(Cl)cc3)CC2)C(=O)c2ccccc21` [Atovaquone, atovaquone], the IC50 [4] is given as […] and the “Excreted unchanged in the feces” value [5] is given as at least 94%.

For `CNCc1cc(-c2ccccc2F)n(S(=O)(=O)c2cccnc2)c1` [Vonoprazan, vonoprazan], the IC50 [6] is given as 13 µM and the “Unbound maximum plasma concentration (Cmax)” value [7] is given as “approximately 0.01 µM”.

In the case of `Cc1nc2c(O[C@H]3CCOc4cc(F)cc(F)c43)cc(C(=O)N(C)C)cc2[nH]1` [Tegoprazan, tegoprazan], the “Effect on CYP2C19 activity (conclusion from proguanil PK)” value [8] is listed as “neither an inhibitor nor an inducer of CYP2C19” and the “Unbound Cmax” value [7] is listed as “approximately 1.3 µM”.

In the case of `COc1ccc2[nH]c([S+]([O-])Cc3ncc(C)c(OC)c3C)nc2c1` (stereo not drawn) [omeprazole], the “Biopharmaceutical Classification System (BCS) class” value [1] is given as “class II”.

For `[H]/N=C(\N/C(=N/[H])Nc1ccc(Cl)cc1)NC(C)C` [Proguanil, proguanil], the “Biopharmaceutical Classification System (BCS) class” value [1] is given as “class III” and the “Fraction of the dose renally excreted” value [5] is given as 40–60%.
